20 compounds from ChEMBL document CHEMBL1150774, “1-[(Imidazolidin-2-yl)imino]indazole. Highly alpha 2/I1 selective agonist: synthesis, X-ray structure, and biological activity” (J Med Chem, 2008) can be followed below.

Activity calls are given as the source filed them. No cut-off for these calls is given here. Bounds are passed on as bounds.

As a reminder, the Ki is the equilibrium dissociation constant of an inhibitor or competing ligand from its target. In general, IC50 refers to the concentration that gives 50% inhibition. By ED50 is commonly meant the midpoint of the dose-response relation.

Assay [1] in a line: Displacement of [3H]2BFI from imidazoline 2 receptor in Sprague-Dawley rat brain. The procedure, abridged: (§1)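 Crude P2 membranes from male rat brain (250-280 g), washed and stored at -70 °C. 0.2-0.3 mg protein incubated with 11 concentrations (0.01 nM to 100 µM) plus 1 nM [3H]2BFI (I2) or 1 nM [3H]RX821002 (α2). Nonspecific binding: 10 µM BU224 (I2) or 10 µM rauwolscine (α2). Run in triplicate, 45 min at room temperature. Ki by Cheng-Prusoff, 3-4 experiments.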
Background: Loss of bound radioactivity is the signal in a displacement assay; it reports binding, not function.

The target in assay [2] is Nischarin (Rattus norvegicus, UniProt Q4G017). Nature of the assay: Displacement of [3H]clonidine from imidazoline 1 receptor in Sprague-Dawley rat kidney. The procedure, abridged: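 Crude P2 membranes from male rat kidney (250-280 g), 0.2-0.5 mg protein. Labelled with 3 nM [3H]clonidine; 10 µM rauwolscine present to block α2 sites; specific binding defined by 10 µM rilmenidine. 11 test concentrations. 50 mM Tris-HCl pH 7.4, 45 min at room temperature. Filtration, scintillation counting; IC50 is displacement of 50% of specific binding.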
Nischarin, sequence (Q4G017 whole entry): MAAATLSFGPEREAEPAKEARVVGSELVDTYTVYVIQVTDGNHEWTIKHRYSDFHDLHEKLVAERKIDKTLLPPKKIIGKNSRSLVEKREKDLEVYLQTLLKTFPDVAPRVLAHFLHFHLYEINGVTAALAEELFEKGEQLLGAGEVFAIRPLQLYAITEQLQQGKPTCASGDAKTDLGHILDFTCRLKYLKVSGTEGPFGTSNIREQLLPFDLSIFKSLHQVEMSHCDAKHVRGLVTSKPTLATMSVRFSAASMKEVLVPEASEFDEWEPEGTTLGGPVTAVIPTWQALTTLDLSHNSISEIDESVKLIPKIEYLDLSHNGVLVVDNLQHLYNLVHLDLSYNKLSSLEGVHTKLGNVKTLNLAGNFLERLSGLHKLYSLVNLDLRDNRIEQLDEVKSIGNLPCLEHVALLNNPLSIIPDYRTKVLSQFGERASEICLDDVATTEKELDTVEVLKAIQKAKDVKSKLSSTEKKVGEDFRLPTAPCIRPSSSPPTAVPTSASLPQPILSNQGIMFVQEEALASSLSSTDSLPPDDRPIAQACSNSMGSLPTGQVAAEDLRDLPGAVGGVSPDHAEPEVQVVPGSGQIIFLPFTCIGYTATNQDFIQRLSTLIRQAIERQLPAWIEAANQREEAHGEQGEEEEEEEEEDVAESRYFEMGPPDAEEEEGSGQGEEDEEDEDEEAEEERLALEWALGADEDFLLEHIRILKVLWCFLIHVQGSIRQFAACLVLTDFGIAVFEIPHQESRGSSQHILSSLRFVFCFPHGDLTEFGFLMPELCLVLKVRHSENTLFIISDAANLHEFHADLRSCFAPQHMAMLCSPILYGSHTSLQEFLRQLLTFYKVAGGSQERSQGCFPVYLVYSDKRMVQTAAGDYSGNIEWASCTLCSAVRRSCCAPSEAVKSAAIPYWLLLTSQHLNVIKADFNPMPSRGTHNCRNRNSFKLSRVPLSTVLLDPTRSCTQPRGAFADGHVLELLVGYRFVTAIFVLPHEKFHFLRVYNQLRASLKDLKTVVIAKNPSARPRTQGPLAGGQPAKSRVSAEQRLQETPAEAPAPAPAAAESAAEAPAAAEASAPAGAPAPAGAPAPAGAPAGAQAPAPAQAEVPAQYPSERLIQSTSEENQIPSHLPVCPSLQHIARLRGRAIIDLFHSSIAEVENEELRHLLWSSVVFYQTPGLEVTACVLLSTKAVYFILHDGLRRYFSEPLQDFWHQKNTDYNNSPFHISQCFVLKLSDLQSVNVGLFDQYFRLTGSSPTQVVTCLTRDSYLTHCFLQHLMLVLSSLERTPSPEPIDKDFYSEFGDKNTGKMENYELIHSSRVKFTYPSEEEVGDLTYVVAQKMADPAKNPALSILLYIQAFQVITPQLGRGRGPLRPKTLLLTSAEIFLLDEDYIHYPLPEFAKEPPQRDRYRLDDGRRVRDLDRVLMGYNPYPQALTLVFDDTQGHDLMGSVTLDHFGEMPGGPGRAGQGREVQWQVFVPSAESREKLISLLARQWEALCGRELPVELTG

Assay [3] in a line: Displacement of [3H][…] from alpha2 adrenoceptor in Sprague-Dawley rat brain. The procedure, abridged: as §1
The species entered for assay [4] is Rattus norvegicus. Nature of the assay: Selectivity for Sprague-Dawley rat alpha 2 adrenoceptor over Sprague-Dawley rat imidazoline 1 receptor.
The test system of assay [5] is Rattus norvegicus. Briefly: Hypotensive activity in Wistar rat assessed as decrease in mean arterial blood pressure at 0.1 mg/kg, iv after 90 mins. The format is functional. A digest of the protocol:
(§2)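 Male rats (200-250 g) anaesthetised with thiopental 70 mg/kg ip, then maintained at 30 (µg/kg)/min. Saline-thiopental infusion at 1.2 mL/h; 40 min recovery, then 40 min saline. Compound given as iv bolus at 0.1 mg/kg. MAP and HR recorded directly at 100 Hz. ΔMAP and ΔHR taken relative to time 0; 4-7 experiments; repeated-measures ANOVA.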

Assay [6] has as its system Rattus norvegicus. Briefly: Hypotensive activity in Wistar rat assessed as decrease in heart rate at 0.1 mg/kg, iv after 60 mins. In kind it is functional. A digest of the protocol:
as §2

Assay [7] concerns Rattus norvegicus. Nature of the assay: Hypotensive activity in Wistar rat assessed as decrease in heart rate at 0.1 mg/kg, iv after 90 mins. In kind it is functional. A digest of the protocol: as §2
Assay [8] relates to Rattus norvegicus. Nature of the assay: Hypotensive activity in Wistar rat assessed as decrease in mean arterial blood pressure at 0.1 mg/kg, iv after 30 mins. The format is functional. A digest of the protocol:
as §2

For assay [9], the system named is Rattus norvegicus. Briefly: Hypotensive activity in Wistar rat assessed as decrease in heart rate at 0.1 mg/kg, iv after 30 mins. The format is functional. The procedure, abridged: as §2
Assay [10] concerns Rattus norvegicus. Nature of the assay: Hypotensive activity in Wistar rat assessed as decrease in heart rate at 0.1 mg/kg, iv after 10 mins. The format is functional. A digest of the protocol: as §2
The subject of assay [11] is Rattus norvegicus. Nature of the assay: Hypotensive activity in Wistar rat assessed as decrease in mean arterial blood pressure at 0.1 mg/kg, iv after 10 mins. The format is functional. A digest of the protocol: as §2
Assay [12] concerns Rattus norvegicus. Nature of the assay: Hypotensive activity in Wistar rat assessed as decrease in mean arterial blood pressure at 0.1 mg/kg, iv after 60 mins. The format is functional. The procedure, abridged:
as §2

Assay [13] is filed under the species Rattus norvegicus. Briefly: Hypotensive activity in Wistar rat assessed as mean arterial blood pressure. In kind it is functional.
For assay [14], the system named is Rattus norvegicus. Briefly: Reversal of hypotensive activity in Wistar rat at 10 mg/kg, iv in presence of RX821002. In kind it is functional, organism-based. Also on record: dose 10 mg/kg.

Turning to `Clc1cccc2nn(N=C3NCCN3)cc12`, the Ki came to 13.1 µM in assay [1] and 3.14 µM in [3]. Besides, the IC50 in assay [2] came out at 47.8 µM. Also, in assay [4], the Selectivity ratio worked out at 15.3.

Regarding `c1ccc2nn(N=C3NCCN3)cc2c1`, the Ki in assay [1] turned out to be 77.8 µM; in assay [3] it was 78.3 µM.

For the compound `COc1cccc2c1cnn2N=C1NCCN1.Cl`, the Activity in assay [5] was -12.9 mmHg; in assay [6], -12.5 bpm; in [7] it was -11.6 bpm; in [8], -7.6 mmHg; in assay [9], -9.7 bpm; in assay [10], -18.6 bpm. For the same compound, the Activity in assay [11] was -3.7 mmHg; in assay [12] it was -11 mmHg. The Ki amounted to 5.98 µM in [1] and 69.6 µM in [3]. Further, the IC50 in assay [2] worked out at 13.5 µM. In addition, the Selectivity ratio in assay [4] is 0.19.

Consider `Cc1ccc2c(cnn2N=C2NCCN2)c1.Cl`, for which the Activity was -4.9 mmHg in assay [5]; -1 bpm in [6]; -3 bpm in assay [7]; -3.6 mmHg in assay [8]; -3.2 bpm in assay [9]; -104.2 bpm in assay [10]. Also, the Activity in [11] is on record as -4.1 mmHg; in [12], -4.6 mmHg. Moreover, the Ki in [1] amounted to 7.16 µM; in assay [3], 0.0442 µM. In assay [2], this compound yielded an IC50 of 20.3 µM. Further, the Selectivity ratio in [4] amounted to 460.

As to `c1ccc2c(c1)nnn2N=C1NCCN1`, the Ki in assay [1] and in assay [3] was more than 10 µM in each case. The IC50 in [2] turned out to be 84.6 µM. The Selectivity ratio in [4] was less than 8.46.

`Cc1ccc2cn(N=C3NCCN3)nc2c1`: the Ki in assay [1] came out at 42.9 µM; in assay [3] it was 50.7 µM. In assay [2], this compound returned a half-inhibitory concentration (IC50) of 19.7 µM. In addition, in [4], the Selectivity ratio was 0.39.

Take `Cc1cccc2c1cnn2N=C1NCCN1.Cl`: the Activity in [5] is listed as -10.1 mmHg; in [6] it was -22.7 bpm; in assay [7] it was -2.1 bpm; in assay [8], -29 mmHg; in assay [9] it was -88.3 bpm; in assay [10], -104.2 bpm. The Activity is reported as -17.7 mmHg in assay [11] and -14.1 mmHg in [12]. Further, the Ki in assay [1] came out at 10.4 µM; in assay [3], 0.0371 µM. Moreover, the IC50 in assay [2] turned out to be 38.5 µM. For the same compound, in assay [4], the Selectivity ratio came out at 1040.

For `Cl.c1ccc2c(c1)cnn2N=C1NCCN1` [MARSANIDINE HYDROCHLORIDE], the Activity in assay [5] is -22.1 mmHg; in assay [6], -31.4 bpm; in [7], -9.7 bpm; in assay [8], -30.9 mmHg; in [9], -49 bpm; in assay [10], -48.5 bpm. Further, the values for the Activity in assay [11] and in assay [12] were -6.9 mmHg and -29 mmHg, respectively. In addition, the Ki in assay [1] was 16.9 µM; in assay [3] it was 0.0141 µM. This compound returned an IC50 in [2] of 54.5 µM. The Selectivity ratio in assay [4] is 3880.

As for `Clc1ccc2nn(N=C3NCCN3)cc2c1`, the Ki in assay [1] turned out to be 33.2 µM; in assay [3], 74.1 µM. Further, the IC50 in assay [2] was 24.7 µM. In addition, the Selectivity ratio in assay [4] amounted to 0.33.

As for `Cc1cc2ncn(N=C3NCCN3)c2cc1C`, the inhibition constant (Ki) in assay [1] was more than 10 µM; in assay [3], 10.1 µM.

Consider `COc1ccc2cnn(N=C3NCCN3)c2c1.Cl`, for which the Activity is recorded as -5.3 mmHg in [5]; -4.1 bpm in assay [6]; 14.3 bpm in [7]; -17.1 mmHg in assay [8]; -23.6 bpm in assay [9]; -33 bpm in [10]. Further, the Activity in assay [11] is on record as -16.5 mmHg; in assay [12], -11.6 mmHg. Further, the Ki in [1] was 33.6 µM; in assay [3], 0.0962 µM.

Take `Cl.Clc1cccc2c1cnn2N=C1NCCN1`: the Activity in assay [5] is reported as -10.9 mmHg; in assay [6], -24.3 bpm; in assay [7], -19 bpm; in assay [8] it was -14 mmHg; in assay [9] it was -32.2 bpm; in assay [10] it was -60.8 bpm. In addition, the Activity is recorded as -10.9 mmHg in assay [11] and -12.3 mmHg in assay [12]. The Ki in assay [1] stood at 11.1 µM; in [3], 0.0616 µM. In assay [2], this compound registered an IC50 of 31.5 µM. Further, in assay [4], the Selectivity ratio is 511.

For the compound `Cl.c1ccc(-c2nn(N=C3NCCN3)c3ccccc23)cc1`, the Activity was -11.4 mmHg in [5]; -11.1 bpm in assay [6]; -12.7 bpm in [7]; -7.6 mmHg in assay [8]; -10.1 bpm in assay [9]; -17.7 bpm in [10]. The Activity in [11] is reported as -4.1 mmHg; in [12] it was -10 mmHg. The Ki in assay [1] was 0.684 µM; in [3] it was 25.8 µM. The same compound showed an IC50 in assay [2] of 76.5 µM. In addition, in assay [4], the Selectivity ratio was 2.96.

Turning to `Cc1ccc2nn(N=C3NCCN3)cc2c1`, the Ki in [1] is 11.4 µM; in assay [3] it was 45.6 µM. This compound came in with an IC50 in assay [2] of 13.4 µM. The Selectivity ratio in assay [4] came to 0.29.

In the case of `Cc1cccc2nn(N=C3NCCN3)cc12`, the Ki in assay [1] was determined as 35.1 µM; in assay [3], 11.8 µM.

Take `Cc1nn(N=C2NCCN2)c2ccccc12`: in assay [3], the inhibition constant Ki is 71.1 µM.

Regarding `Cc1cccc2cnn(N=C3NCCN3)c12.Cl`, the Activity in assay [5] is recorded as -43.2 mmHg; in [6] it was -122.9 bpm; in assay [7], -119.9 bpm; in assay [8], -40.6 mmHg; in assay [9], -115 bpm; in [10] it was -110 bpm. The Activity in assay [11] is -14.8 mmHg; in assay [12], -43.5 mmHg. For the same compound, the Ki is 2.52 µM in assay [1] and 0.0535 µM in assay [3]. This compound also had an IC50 in assay [2] of 0.387 µM. The Selectivity ratio in [4] came to 7.23. In assay [13], the ED50 was found to be 0.6 µg/kg. Also, the result in [14] was Active.

Regarding `c1ccc2c(c1)ncn2N=C1NCCN1`, the Ki in assay [1] was more than 10 µM; in assay [3], 6.02 µM. Also, the IC50 in assay [2] is more than 100 µM. Moreover, in [4], the Selectivity ratio was more than 16.6.

For the compound `Cl.Clc1ccc2c(cnn2N=C2NCCN2)c1`, the Activity in assay [5] is on record as -1.1 mmHg; in [6], 12.8 bpm; in assay [7], 28.6 bpm; in [8], -1.4 mmHg; in [9] it was 7.2 bpm; in assay [10], 0.6 bpm. For the same compound, the Activity is given as -0.2 mmHg in [11] and -2.8 mmHg in assay [12]. Further, the figures for the Ki in assay [1] and in [3] were 20.6 µM and 0.114 µM, respectively. In [2], this compound had an IC50 of 17 µM. Moreover, the Selectivity ratio in assay [4] stood at 149.

On to `Cc1ccc2cnn(N=C3NCCN3)c2c1.Cl`, for which the Activity in assay [5] is recorded as -11 mmHg; in assay [6] it was -26.4 bpm; in assay [7] it was -22.2 bpm; in [8], -23.4 mmHg; in [9], -43.5 bpm; in [10], -71.8 bpm. Besides, the results for the Activity in [11] and in [12] were -13.2 mmHg and -20.8 mmHg, respectively. The Ki in [1] stood at 19.2 µM; in assay [3], 0.0491 µM.
